Legend:
[1] = Clearance in Sprague-Dawley rat at 2.5 mg/kg, iv by LC-MS/MS method; assay type: ADME, organism-based; settings: in vivo
Outline: (§1)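 Female Sprague-Dawley rats (250–274 g) with dual jugular/femoral vein catheters, 3 per compound, given a single 2.5 mg/kg bolus into the jugular catheter over 5 s, 3 days after oral dosing. Vehicle was 0.05% sodium carboxymethylcellulose or 25% hydroxypropyl-β-cyclodextrin in water. Femoral blood sampled at 0–480 min into K2EDTA. Plasma analysed by LC–MS/MS with an internal standard. Non-compartmental analysis.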

[2] = Terminal half life in Sprague-Dawley rat at 2.5 mg/kg, iv by LC-MS/MS method; assay type: ADME, organism-based; settings: in vivo, read-out: beta t1/2
[3] = tested on: Caco-2; assay: (§2) Efflux ratio in human Caco2 cells after 30 to 120 mins by HPLC method; assay type: ADME, cell-based
Outline: (§3)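 Caco-2 cells (passage 50–70) grown 21 days on Transwell inserts, used only where TEER >300. Apical buffer pH 6.0, basolateral pH 7.4, 60 min preincubation. Compound dosed from a 20 mM DMSO stock with lucifer yellow on the donor side. Samples analysed by HPLC. Papp = (dQ/dt)/(A·C0) from cumulative sampling. Efflux ratio from B–A and A–B values.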

[4] = AUC (0 to infinity) in Sprague-Dawley rat at 2.5 mg/kg, iv by LC-MS/MS method; assay type: ADME, organism-based; set-up: dose 2.5 mg/kg, route intravenous, time infinity; settings: in vivo; outline: as §1
[5] = Inhibition of Mycobacterium tuberculosis MbtA expressed in Escherichia coli using [32P]PPi, ATP and salicylic acid incubated for 20 mins by liquid scintillation counting method; settings: read-out: Ki(app)
[6] = (§4) Cmax in Sprague-Dawley rat at 25 mg/kg, po by LC-MS/MS method; assay type: ADME, organism-based; set-up: dose 25 mg/kg, route oral; settings: Sprague-Dawley, in vivo
Outline: (§5)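 Female Sprague-Dawley rats (250–274 g), catheterised, 3 per compound, dosed by oral gavage at 25 mg/kg from a 10 mg/mL solution. Femoral-vein blood taken at 0, 15, 30, 45, 60, 120, 240 and 480 min into K2EDTA. Plasma protein-precipitated with an internal standard and quantified by LC–MS/MS against standards in rat plasma. Parameters by non-compartmental analysis.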

[7] = tested on: Mycobacterium tuberculosis; assay: Antimicrobial activity against Mycobacterium tuberculosis H37Rv grown in GAS medium without ferric ammonium citrate at pH 6.6 incubated for 10 to 14 days by broth microdilution method; assay type: functional
[8] = tested on: Rattus norvegicus; assay: Oral bioavailability in Sprague-Dawley rat at 25 mg/kg by LC-MS/MS method; assay type: ADME, organism-based; settings: in vivo
Outline: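 Crossover in the same 3 female Sprague-Dawley rats: 25 mg/kg by oral gavage, then after a 3-day washout 2.5 mg/kg iv bolus. Serial femoral plasma quantified by LC–MS/MS. AUCs by non-compartmental analysis. Absolute bioavailability calculated individually for each rat from its oral and iv data.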

[9] = tested on: HepG2; assay: Cytotoxicity against human HepG2 cells assessed as reduction in cell viability incubated for 48 hrs by MTT assay; assay type: cell-based; settings: hepg2, 48 h
Outline: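 HepG2 cells (2.5–5.0 × 10^4 per well) in EMEM with 10% FBS, in triplicate. Final compound concentrations 1–200 μM diluted from 20 mM DMSO stocks. Controls were 1% DMSO and 1% Triton X-100. Incubated 48 h at 37 °C under 5% CO2.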

[10] = Ratio of MIC for antimicrobial activity against Mycobacterium tuberculosis H37Rv to KI)app) for inhibition of Mycobacterium tuberculosis MbtA expressed in Escherichia coli
[11] = tested on: Caco-2; assay: (§6) Apparent permeability from basolateral to apical side in human Caco2 cells after 30 to 120 mins by HPLC method; assay type: ADME, cell-based; outline: as §3
[12] = tested on: Caco-2; assay: (§7) Apparent permeability from apical to basolateral side in human Caco2 cells after 30 to 120 mins by HPLC method; assay type: ADME, cell-based; outline: as §3
[13] = (§8) AUC (0 to infinity) in Sprague-Dawley rat at 25 mg/kg, po by LC-MS/MS method; assay type: ADME, organism-based; set-up: dose 25 mg/kg, time infinity, route oral; settings: Sprague-Dawley, in vivo
[14] = as §2; assay type: ADME, cell-based; settings: caco-2; outline: as §3
[15] = tested on: Rattus norvegicus; assay: as §4; assay type: ADME, organism-based; set-up: dose 25 mg/kg, route oral; settings: in vivo, BLD = below limit of detection; outline: as §5
[16] = as §6; assay type: ADME, cell-based; settings: caco-2; outline: as §3
[17] = as §7; assay type: ADME, cell-based; settings: caco-2; outline: as §3
[18] = tested on: Rattus norvegicus; assay: as §8; assay type: ADME, organism-based; set-up: dose 25 mg/kg, time infinity, route oral; settings: in vivo, BLD = below limit of detection
[19] = tested on: Plasma; assay: Drug metabolism in Sprague-Dawley rat plasma assessed as 2',3'-O-Di-acetyl-5'-O-[N-(2-hydroxybenzoyl)sulfamoyl]-adenosine formation at 10 uM; assay type: ADME, cell-free
[20] = tested on: Plasma; assay: Drug metabolism in Sprague-Dawley rat plasma assessed as 5'-O-[N-(Salicyl)sulfamoyl]adenosine formation at 10 uM; assay type: ADME, cell-free
[21] = Solubility in water; assay type: physicochemical; settings: buffer
[22] = Stability in pH 12 buffer solutions assessed as compound degradation after 24 hrs at 37 degC; assay type: physicochemical; settings: read-out: Drug degradation
Outline: (§9)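 Compound held at pH 1 or pH 12 for 24 h at 37 °C, with degradation measured.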

[23] = tested on: Liver; assay: Half life in mouse liver microsomes at 1 uM in presence of NADPH by LC-MS/MS method; assay type: ADME
Outline: (§10)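 Liver microsomes (rat, mouse or pooled human, 0.5 mg/mL) in 100 mM potassium phosphate pH 7.4 with 10 mM MgCl2 and 1.0 μM compound. Preincubated, then NADPH added (water for control). Incubated 60 min at 37 °C. Acetonitrile quench, centrifugation, supernatant analysed by LC–MS/MS.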

[24] = tested on: Liver microsome; assay: Half life in human liver microsomes at 1 uM in presence of NADPH by LC-MS/MS method; assay type: ADME; outline: as §10
[25] = Stability in pH 1 buffer solutions assessed as compound degradation after 24 hrs at 37 degC; assay type: physicochemical; settings: read-out: Drug degradation; outline: as §9
[26] = Cmax in BALB/c mouse; assay type: ADME, organism-based; settings: in vivo
[27] = AUC in BALB/c mouse; assay type: ADME, organism-based; settings: in vivo
[28] = tested on: Liver microsome; assay: Half life in rat liver microsomes at 1 uM in presence of NADPH by LC-MS/MS method; assay type: ADME; outline: as §10
[29] = Ratio of Cmax in Sprague-Dawley rat at 25 mg/kg, po to MIC for antimicrobial activity against Mycobacterium tuberculosis H37Rv; assay type: ADME, organism-based; settings: in vivo
Outline: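 Female Sprague-Dawley rats (250–274 g, catheterised; 3 per compound) got a 25 mg/kg gavage dose from a 10 mg/mL solution. Plasma drawn 0–480 min was read by LC–MS/MS, and Cmax was taken by non-compartmental analysis. […] Cmax was divided by MIC.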

In the case of CCN(CC)CC.Nc1ncnc2c1ncn2[C@@H]1O[C@H](CNS(=O)(=O)NC(=O)c2ccccc2O)[C@@H](O)[C@H]1F, the clearance [1] is reported as 2.5 mL/min/kg, the half-life [2] is reported as 32.5 min and the Ratio [3] is reported as 0.32. The AUC(0-inf) [4] was 17400 ng·h/mL, the Ki [5] was 1.7 nM and the Cmax [6] was 460 ng/mL. It also gave an MIC [7] of 0.19 µM, an F [8] of 1.8% and a CC50 [9] of over 200000 nM. For the same compound, the Ratio [10] was 112, the Papp [11] was 1.34 ×10⁻⁶ cm/s and the Papp [12] was 4.2 ×10⁻⁶ cm/s. It also gave an AUC(0-inf) [13] of 3130 ng·h/mL.
In the case of CC(=O)O[C@@H]1[C@H](OC(C)=O)[C@@H](COS(=O)(=O)NC(=O)c2ccccc2O)O[C@H]1n1cnc2c(N)ncnc21.CCN(CC)CC, the efflux ratio [14] is reported as 1.55, the Cmax [15] is reported as “BLD” and the Papp B→A [16] is reported as 0.97 ×10⁻⁶ cm/s. For the same compound, the Papp A→B [17] was 0.62 ×10⁻⁶ cm/s and the AUC [18] was “BLD”.
With CC(=O)Oc1ccccc1C(=O)NS(=O)(=O)OC[C@H]1O[C@@H](n2cnc3c(N)ncnc32)[C@H](OC(C)=O)[C@@H]1OC(C)=O.CCN(CC)CC the Drug metabolism [19] was “metabolite_detected”, the Cmax [6] was 30 ng/mL and the Drug metabolism [20] was “metabolite_detected”. It also gave an AUC(0-inf) [13] of 48.3 ng·h/mL.
CCN(CC)CC.Nc1ccc(C(=O)NS(=O)(=O)NC[C@H]2O[C@@H](n3cnc4c(N)ncnc43)[C@H](O)[C@@H]2O)c(O)c1 showed a clearance [1] of 46.3 mL/min/kg, a half-life [2] of 10.6 min and an AUC(0-inf) [4] of 1050 ng·h/mL. For the same compound, the Ki [5] was 8.9 nM, the Cmax [6] was 90 ng/mL and the MIC [7] was 3.12 µM. The F [8] was 3.7%, the CC50 [9] was over 200000 nM and the Ratio [10] was 351. For the same compound, the AUC(0-inf) [13] was 280 ng·h/mL.
For CCN(CC)CC.O=C(NS(=O)(=O)NC[C@H]1O[C@@H](n2cnc3c(NC4CC4)ncnc32)[C@H](O)[C@@H]1O)c1ccccc1O, the clearance [1] was 9.6 mL/min/kg, the half-life [2] was 15.1 min and the AUC(0-inf) [4] was 3480 ng·h/mL. The Ki [5] was 1.5 nM, the Cmax [6] was 140 ng/mL and the MIC [7] was 0.098 µM. It also gave an F [8] of 1%, a Ratio [10] of 65 and an AUC(0-inf) [13] of 302 ng·h/mL.
With CCN(CC)CC.O=C(NS(=O)(=O)NC[C@H]1O[C@@H](n2cnc3c(NC4CC4)nc(-c4ccccc4)nc32)[C@H](O)[C@@H]1O)c1ccccc1O the clearance [1] was 13.6 mL/min/kg, the half-life [2] was 15.5 min and the Ratio [3] was 3.45. It also gave an AUC(0-inf) [4] of 3070 ng·h/mL, a Ki [5] of 0.76 nM and a Cmax [6] of 100 ng/mL. For the same compound, the MIC [7] was 6.25 µM, the F [8] was 0.3% and the Ratio [10] was 8224. The Papp [11] was 1.8 ×10⁻⁶ cm/s, the Papp [12] was 0.52 ×10⁻⁶ cm/s and the AUC(0-inf) [13] was 66.7 ng·h/mL.
For CCN(CC)CC.Nc1nc(-c2ccccc2)nc2c1ncn2[C@@H]1O[C@H](CNS(=O)(=O)NC(=O)c2ccccc2O)[C@@H](O)[C@H]1F, the clearance [1] was 1.3 mL/min/kg, the half-life [2] was 121 min and the AUC(0-inf) [4] was 33000 ng·h/mL. The Ki [5] was 1.6 nM, the Cmax [6] was 500 ng/mL and the MIC [7] was 1.56 µM. The F [8] was 0.8%, the CC50 [9] was over 200000 nM and the Ratio [10] was 975. The AUC(0-inf) [13] was 2330 ng·h/mL.
In the case of CCN(CC)CC.Nc1ncnc2c1ncn2[C@@H]1O[C@H](CNS(=O)(=O)NC(=O)c2ccccc2O)C[C@H]1F, the clearance [1] is reported as 2.6 mL/min/kg, the half-life [2] is reported as 62 min and the AUC(0-inf) [4] is reported as 16000 ng·h/mL. For the same compound, the Ki [5] was 3 nM, the Cmax [6] was 560 ng/mL and the MIC [7] was 0.78 µM. The F [8] was 2%, the Ratio [10] was 260 and the AUC(0-inf) [13] was 3300 ng·h/mL.
CCN(CC)CC.Nc1ncnc2c1ncn2[C@@H]1O[C@H](COS(=O)(=O)NC(=O)c2ccccc2O)[C@@H](O)[C@H]1O gave a solubility [21] of over 50 mg/mL, a clearance [1] of 4.9 mL/min/kg and a half-life [2] of 11 min. For the same compound, the degraded at 24 h [22] was under 5%, the t1/2 [23] was over 30 min and the Ratio [3] was 0.78. The AUC(0-inf) [4] was 8650 ng·h/mL, the t1/2 [24] was over 30 min and the Cmax [6] was 400 ng/mL. For the same compound, the MIC [7] was 0.39 µM, the degraded at 24 h [25] was under 5% and the Cmax [26] was 1200 ng/mL. It also gave an F [8] of 1.3%, an AUC [27] of 977 ng·h/mL and a CC50 [9] of over 200000 nM. The t1/2 [28] was over 30 min, the Papp [11] was 0.96 ×10⁻⁶ cm/s and the Papp [12] was 1.23 ×10⁻⁶ cm/s. For the same compound, the AUC(0-inf) [13] was 1100 ng·h/mL.
CCN(CC)CC.Nc1ncnc2c1ncn2[C@@H]1O[C@H](CNS(=O)(=O)NC(=O)c2ccccc2O)[C@@H](O)[C@H]1O showed a clearance [1] of 8.4 mL/min/kg, a half-life [2] of 10.6 min and a Ratio [29] of 7. It also gave an AUC(0-inf) [4] of 5070 ng·h/mL, a Ki [5] of 3.7 nM and a Cmax [6] of 700 ng/mL. The MIC [7] was 0.19 µM, the F [8] was 3.5% and the CC50 [9] was over 200000 nM. The Ratio [10] was 51, the Papp [11] was 0.86 ×10⁻⁶ cm/s and the Papp [12] was 1.23 ×10⁻⁶ cm/s.
NNC(=O)c1ccncc1 [ISONIAZID] showed a Cmax [6] of 13500 ng/mL and an F [8] of 65%.
